Assays:
Zika virus [1] = assay: (§1) Antiviral activity against ZIKV FLR infected in Vero cells assessed as inhibition of viral replication by measuring reduction in cytopathic effect at 10 uM preincubated with compounds for 2 hrs followed by replacement with fresh media containing compounds and measured after 48 hrs by MTT assay relative to control; type: functional; settings: time 50 hrs
Procedure, shortened: (§2)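 Monolayers of 2 × 10^4 cells/well in DMEM with 2% FBS. Infected at 0.1 MOI together with compound for 2h. Wells washed with PBS, then fresh medium with compound added in duplicate and incubated 48h at 37 °C. Supernatant titred by end-point dilution: half-log dilutions on Vero monolayers in quadruplicate for 5–7 days, CPE by microscope then MTT. TCID50 compared with untreated; EC50 from dose-response fit of ≥2 independent experiments.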

Vero = assay: Cytotoxicity against African green monkey Vero cells at 10 uM; type: toxicity, cell-based; settings: chlorocebus sabaeus
Procedure, shortened: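 Vero monolayers in 96-well plates, treated with compound at 10 μM in duplicate for 72 h during the phenotypic anti-ZIKV screen (0.1 MOI ZIKV FLR strain). An MTT assay optionally quantified viable cells.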

Zika virus [2] = assay: as §1, with “1” for “10”; type: functional; settings: time 50 hrs; procedure, shortened: as §2
Zika virus [3] = assay: Antiviral activity against ZIKV FLR infected in Vero cells assessed as inhibition of viral replication by measuring log reduction in cytopathic effect at 10 uM preincubated with compounds for 2 hrs followed by replacement with fresh media containing compounds and measured after 48 hrs by MTT assay; type: functional; settings: time 50 hrs; procedure, shortened: as §2
Zika virus [4] = assay: Antiviral activity against ZIKV FLR infected in Vero cells assessed as inhibition of viral replication by measuring log reduction in cytopathic effect at 1 uM preincubated with compounds for 2 hrs followed by replacement with fresh media containing compounds and measured after 48 hrs by MTT assay; type: functional; settings: time 50 hrs; procedure, shortened: as §2
Zika virus [5] = assay: Antiviral activity against ZIKV FLR infected in Vero cells assessed as inhibition of viral replication by measuring reduction in cytopathic effect preincubated with compounds for 2 hrs followed by replacement with fresh media containing compounds and measured after 48 hrs by MTT assay; type: functional, organism-based; procedure, shortened: as §2
U-87 MG = assay: Cytotoxicity against human U87 cells assessed as reduction in cell viability; type: toxicity, cell-based; settings: u-87mg atcc
dengue virus type 2 = assay: Antiviral activity against Dengue virus serotype 2 K0049 infected in Vero cells assessed as inhibition of viral replication pretreated for 2 hrs followed by replacement with fresh medium containing compound and measured after 48 hrs by MTT assay; type: functional, organism-based; procedure, shortened: as §2
Zika virus [6] = assay: Antiviral activity against ZIKV FLR infected in human U87 cells assessed as inhibition of viral replication pretreated with compounds for 2 hrs followed by replacement with fresh medium containing compound and measured after 48 hrs by MTT assay; type: functional, organism-based; settings: U-87 MG; procedure, shortened: as §2
Zika virus [7] = assay: Antiviral activity against ZIKV FLR infected in Vero cells assessed as reduction in number of viral RNA copies by qRT-PCR analysis; type: functional, organism-based; settings: dose 0.3-10 µM
Procedure, shortened: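 Viral RNA measured in cell supernatant after compound treatment. Copies/mL calculated from a standard curve.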

Zika virus [8] = assay: Antiviral activity against ZIKV FLR infected in mosquito C6/36 cells assessed as inhibition of viral replication pretreated with compounds for 2 hrs followed by replacement with fresh medium containing compound and measured after 48 hrs bt MTT assay; type: functional, organism-based; procedure, shortened: as §2

| Structure (SMILES) | inhibition at 10 µM (Zika virus [1]) | other results |
| --- | --- | --- |
| CCN(CC)CCCC(C)Nc1ccnc2cc(Cl)ccc12 (configuration not stated) [CHLOROQUINE] | 90% |  |
| COc1cccc(/C=C/c2nc3ccc(-c4ccc(N(C)C)cc4)cc3c(=O)n2-c2cccc(C(C)(C)C)c2)n1 | 96.8% |  |
| COc1cccc(/C=C/c2nc3ccc(N4CCNCC4)cc3c(=O)n2-c2cccc(C(C)(C)C)c2)n1 |  | Activity (Vero): Toxic |
| CC(C)(C)c1cccc(-n2c(/C=C/c3ccc4ccccc4c3)nc3ccc(N4CCCCC4)cc3c2=O)c1 | 99.7% |  |
| O=c1c2ccccc2nc(/C=C/c2cccnc2)n1-c1ccccc1 | 0% |  |
| COc1cccc(/C=C/c2nc3ccc(N4CCN(C(=O)OC(C)(C)C)CC4)cc3c(=O)n2-c2cccc(C(C)(C)C)c2)c1 | 99% |  |
| COc1cccc(/C=C/c2nc3ccc(N4CCC(N5CCOCC5)CC4)cc3c(=O)n2-c2cccc(C)c2)n1 | 99.9% | inhibition at 1 µM (Zika virus [2]): 0% |
| COc1cccc(/C=C/c2nc3ccc(N4CCC(N5CCOCC5)CC4)cc3c(=O)n2-c2cccc(C(C)(C)C)c2)n1 | 99.9% | inhibition at 1 µM (Zika virus [2]): 90% |
| COc1cccc(/C=C/c2nc3ccc(-c4ccncc4)cc3c(=O)n2-c2cccc(C(C)(C)C)c2)n1 | 0% |  |
| COc1cccc(/C=C/c2nc3ccc(OC)cc3c(=O)n2-c2cccc(C(C)(C)C)c2)c1 | 0% |  |
| COc1cccc(-n2c(/C=C/c3cccc(OC)n3)nc3ccc(N4CCOCC4)cc3c2=O)c1 | 99% |  |
| CC(C)(C)c1ccc(-n2c(/C=C/c3cccnc3)nc3ccccc3c2=O)cc1 | 0% |  |
| CC(C)(C)c1cccc(-n2c(/C=C/c3ccncc3)nc3ccc(N4CCCCC4)cc3c2=O)c1 | 68.4% |  |
| CC(C)(C)c1ccc(-n2c(/C=C/c3cncnc3)nc3ccccc3c2=O)cc1 | 0% |  |
| CC(C)(C)c1ccc(-n2c(/C=C/c3cncc(Br)c3)nc3ccccc3c2=O)cc1 | 0% |  |
| COc1cccc(/C=C/c2nc3ccc(N4CCOCC4)cc3c(=O)n2-c2cccc(C(F)(F)F)c2)n1 | 0% |  |
| COc1cccc(/C=C/c2nc3ccc(N4CCCCC4)cc3c(=O)n2-c2cccc(C(C)(C)C)c2)c1 | 99.9% | inhibition at 1 µM (Zika virus [2]): 68.4% |
| CC(C)(C)c1cccc(-n2c(/C=C/c3ccc(C(F)(F)F)nc3)nc3ccccc3c2=O)c1 | 90% | log(activity) (Zika virus [3]): 0.5 |
| COc1cccc(/C=C/c2nc3ccc(N4CCN(C(=O)OC(C)(C)C)CC4)cc3c(=O)n2-c2cccc(C(C)(C)C)c2)n1 | 99% |  |
| COc1cccc(/C=C/c2nc3ccccc3c(=O)n2-c2cccc(C(C)(C)C)c2)c1 | 0% |  |
| COc1cccc(/C=C/c2nc3ccc(N4CCOCC4)cc3c(=O)n2-c2cccc(C)c2)n1 | 90% |  |
| COc1cccc(/C=C/c2nc3ccc(-c4ccc(N5CCCC5)cc4)cc3c(=O)n2-c2cccc(C(C)(C)C)c2)n1 | 96.8% |  |
| COc1cccc(/C=C/c2nc3ccc(N4CCN(C)CC4)cc3c(=O)n2-c2cccc(C(C)(C)C)c2)n1 |  | Activity (Vero): Toxic |
| CC(C)(C)c1cccc(-n2c(/C=C/c3ccccc3)nc3ccccc3c2=O)c1 | 0% |  |
| COc1ccc2nc(/C=C/c3cccc(OC)n3)n(-c3cccc(C(C)(C)C)c3)c(=O)c2c1 | 0% |  |
| COc1cccc(/C=C/c2nc3ccc(Cl)cc3c(=O)n2-c2cccc(C(C)(C)C)c2)n1 | 0% |  |
| CC(C)(C)c1cccc(-n2c(/C=C/c3ccc(C(F)(F)F)cc3)nc3ccccc3c2=O)c1 | 90% |  |

| Structure (SMILES) | inhibition at 10 µM (Zika virus [1]) | other results |
| --- | --- | --- |
| NCc1ccc(-c2ncc(OCC3CCNCC3)nc2-c2ccc(-c3ccoc3)cc2)cc1 |  | inhibition at 1 µM (Zika virus [2]): 68% |
| COc1cccc(-n2c(/C=C/c3cccc(OC)n3)nc3ccc(N4CCC(N5CCOCC5)CC4)cc3c2=O)c1 | 99.9% | inhibition at 1 µM (Zika virus [2]): 68.4% |
| COc1cc(/C=C/c2nc3ccc(N4CCN(C)CC4)cc3c(=O)n2-c2cccc(C(C)(C)C)c2)cc(OC)c1 |  | Activity (Vero): Toxic |
| CCN(CC)c1ccc2nc(/C=C/c3cccc(OC)n3)n(-c3cccc(C(C)(C)C)c3)c(=O)c2c1 | 99.9% | inhibition at 1 µM (Zika virus [2]): 68.4%; log(activity) (Zika virus [3]): 3; log(activity) (Zika virus [4]): 0.5 |
| COc1cccc(/C=C/c2nc3ccc(C4=CCOCC4)cc3c(=O)n2-c2cccc(C(C)(C)C)c2)n1 | 96.8% |  |
| CC(C)(C)c1cccc(-n2c(/C=C/c3ccncc3)nc3ccccc3c2=O)c1 | 68.4% |  |
| COc1cccc(/C=C/c2nc3ccc(N4CCCCC4)cc3c(=O)n2-c2cccc(C)c2)n1 | 99.9% | inhibition at 1 µM (Zika virus [2]): 0% |
| COc1cccc(/C=C/c2nc3ccc(N4CCCCC4)cc3c(=O)n2-c2cccc(C(C)(C)C)c2)n1 | 99.9% | EC50 (Zika virus [5]): 900 nM; CC50 (U-87 MG): > 20000 nM; EC50 (dengue virus type 2): 160 nM; EC50 (Zika virus [6]): 820 nM; inhibition at 1 µM (Zika virus [2]): 90%; Activity (Zika virus [7]): Dose-Dependent Effect; EC50 (Zika virus [8]): 750 nM |
| COc1cccc(-c2ccc3nc(/C=C/c4cccc(OC)n4)n(-c4cccc(C(C)(C)C)c4)c(=O)c3c2)c1 | 0% |  |
| COc1cccc(CCc2nc3ccc(N4CCOCC4)cc3c(=O)n2-c2cccc(C(C)(C)C)c2)n1 | 0% |  |
| CC(C)(C)c1cccc(-n2c(/C=C/c3ccc(C(F)(F)F)nc3)nc3ccc(N4CCCCC4)cc3c2=O)c1 | 90% |  |
| COc1cccc(/C=C/c2nc3ccc(N4CCC(N5CCOCC5)CC4)cc3c(=O)n2-c2cccc(C(F)(F)F)c2)n1 | 68.4% |  |
| CC(C)(C)c1cccc(-n2c(/C=C/c3cccnc3)nc3ccccc3c2=O)c1 | 0% |  |
| COc1cccc(/C=C/c2nc3ccc(N4CCCCC4)cc3c(=O)n2-c2cccc(C(F)(F)F)c2)n1 | 99% |  |
| COc1cccc(/C=C/c2nc3ccccc3c(=O)n2-c2cccc(C(C)(C)C)c2)n1 | 0% |  |
| Cc1cccc(-n2c(/C=C/c3cccnc3)nc3ccccc3c2=O)c1 | 0% |  |
| COc1cccc(CCc2nc3ccc(N4CCCCC4)cc3c(=O)n2-c2cccc(C(C)(C)C)c2)n1 | 0% |  |
| COc1cccc(/C=C/c2nc3ccc(-c4ccc(F)cc4)cc3c(=O)n2-c2cccc(C(C)(C)C)c2)n1 | 99% |  |
| CC(C)(C)c1cccc(-n2c(/C=C/c3cncnc3)nc3ccccc3c2=O)c1 | 68.4% |  |
| CC(C)(C)c1cccc(-n2c(/C=C/c3ccc4ccccc4c3)nc3ccccc3c2=O)c1 | 68.4% |  |
| COc1cccc(/C=C/c2nc3ccc(N4CCCC4)cc3c(=O)n2-c2cccc(C(C)(C)C)c2)n1 | 68.4% |  |
| Cc1ccccc1-n1c(/C=C/c2cccnc2)nc2ccccc2c1=O | 0% |  |
| COc1cccc(-n2c(/C=C/c3cccc(OC)n3)nc3ccc(N4CCCCC4)cc3c2=O)c1 | 99.9% | EC50 (Zika virus [5]): 210 nM; CC50 (U-87 MG): > 20000 nM; EC50 (dengue virus type 2): 560 nM; EC50 (Zika virus [6]): 690 nM; inhibition at 1 µM (Zika virus [2]): 90%; EC50 (Zika virus [8]): 770 nM |
| COc1ncccc1/C=C/c1nc2ccccc2c(=O)n1-c1cccc(C(C)(C)C)c1 | 68.4% | log(activity) (Zika virus [3]): 0.5 |
| COc1ccccc1/C=C/c1nc2ccccc2c(=O)n1-c1cccc(C(C)(C)C)c1 | 0% |  |
| COc1cccc(-n2c(/C=C/c3cccnc3)nc3ccccc3c2=O)c1 | 68.4% | log(activity) (Zika virus [3]): 0.5 |
